Experimental data taken from article PMC7688577 (FASEB journal : official publication of the Federation of …, 2020).

Legend:
[1] = target: P23H rhodopsin fused with Renilla luciferase (Mus musculus, UniProt P15409, P23H); test: Rluc reporter assay in Hek293; type: cell-based; conditions: for Rluc assay Hek293 (RHO^P23H-Rluc) Efficacy: DMSO = 0%, 1 mM Evans Blue = -100%; for EC50: read-out: Rluc assay Hek293 (RHO^P23H-Rluc) EC50, 24 h treatment, dose response
[2] = system: WT rhodopsin fused with Renilla luciferase; test: Rluc reporter counter assay in Hek293; type: cell-based, mouse; conditions: DMSO = 0%, 1 mM Evans Blue = -100%; NA = no dose response effect
How it was run: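 HEK293 cells stably expressing WT rhodopsin–Rluc, run as the HTS reporter assay: cells spun 300 × g 30 s, cultured overnight at 37 °C, 5% CO2; test compound in DMSO pin-transferred. ViviREN (50 μM solution in PBS) added, 1 h dim light, room temperature; luminescence read. Score = (RLU_compound − RLU_DMSO)/(RLU_DMSO − RLU_Evans Blue) ×100; 10 μM triplicates and dose-response.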

[3] = target: T1, P23H rhodopsin (Mus musculus, UniProt P15409, P23H); test: Image-based; type: cell-based; conditions: for Image-based assay NIH3T3 (RHO^P23H/GFP) Efficacy: DMSO = 0%, secondary antibody only = -100%; for EC50: read-out: Image-based assay NIH3T3 (RHO^P23H/GFP) EC50, 24 h treatment, 8-10 doses
[4] = target: T1, P23H rhodopsin; test: Rhodopsin dot blot of NIH3T3; type: cell-based; conditions: NIH3T3(RHO^P23H/GFP) cells, 10 μM, 24 h, vs DMSO control
How it was run: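 NIH3T3(RHO^P23H/GFP) cells were seeded at 2.5 × 10⁴/well in 96-well plates, attached 4 h, then given medium with 2× test compound to reach 10 μM final for 24 h. Cells were PBS-washed and lysed in RIPA with protease inhibitors plus 6 s sonication. Of each well's lysate, 90% was dotted on nitrocellulose, air-dried and probed with 0.1 μg/mL HRP-1D4. Densitometry was normalized to DMSO.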

[5] = system: RHO transcripts; test: qPCR of RHO transcripts in NIH3T3; type: cell-based, mouse; conditions: 10 μM; for Rho mRNA level (qPCR): NIH3T3(RHO^P23H/GFP) cells, vs DMSO control; for Rho mRNA level (qPCR) / WT and P23H rhodopsin transcripts in comparison to DMSO control: 24 h
How it was run: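 NIH3T3 cells stably expressing WT or P23H rhodopsin (GFP lines) were seeded in 24-well plates at 2.5×10⁵ cells/well and cultured overnight at 37 °C, 5% CO₂. They were then exposed to test compound in culture medium for 24 h. RNA was precipitated by centrifugation at 12,000×g for 10 min at 4 °C, washed with 75% ethanol, air-dried and dissolved in nuclease-free water before qPCR.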

[6] = target: T1, P23H rhodopsin; test: Non-radioactive pulse-chase assay in NIH3T3; type: cell-based; conditions: 10 μM; for Rate of Rho^P23H degradation (Pulse-chase): NIH3T3(RHO^P23H/GFP) cells, 24 h chase, vs DMSO control
How it was run: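 Non-radioactive pulse-chase. Cells (3 × 10⁵/well, 24-well) were grown overnight, starved in Met-free DMEM for 1 h, then pulsed with 50 μM L-AHA for 4 h (50 μM Met as negative control). Chase was 24 h in DMEM with 2 mM Met ± 10 μM test compound. Lysates (200 μg) were clicked with 5 μM BTN-sDIBO for 1 h at 37 °C, immunoprecipitated with 1D4, eluted at pH 2.8, dot-blotted and probed with HRP-streptavidin. Values normalized to DMSO on the same membrane; N=3, unpaired two-tailed t-test.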

[7] = system: rhodopsin mutants (T4R, P23H, P53R, C110Y, D190N, P267L); type: cell-based, mouse; conditions: U2OS cells; T4R, P23H, P53R, C110Y, D190N, P267L mutants
How it was run: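 U2OS stable lines expressed WT or mutant mouse rhodopsin fused to Venus. Cells were transfected with pcDNA3.1 Zeo constructs, kept 48 h in DMEM/10% FBS, then selected with 400 μg/mL Zeocin. Stable cells were treated with test compound at 10 μM and immunostained for rhodopsin.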

[8] = both NIH3T3(RHO^P23H/GFP) and NIH3T3(RHO^WT/GFP) cells

SMILES | Rluc assay Hek293 (RHO^P23H-Rluc) Efficacy [1] | EC50 [1] | Rluc assay Hek293 (RHO^WT-Rluc) Efficacy [2] | Image-based assay NIH3T3 (RHO^P23H/GFP) Efficacy [3] | EC50 [3] | Rho protein level (Dot blot) [4] | Rho mRNA level (qPCR) [5] | WT and P23H rhodopsin transcripts in comparison to DMSO control [5, 8] | BTN-AHA labeled P23H rhodopsin at 24 h of chase in comparison to DMSO control [6] | Immunofluorescence intensities of rhodopsin mutants [7] | Rate of Rho^P23H degradation (Pulse-chase) [6] | Increase of rhodopsin transcripts compared to DMSO control [5, 8]
CC(=O)OC(CC(=O)[O-])C[N+](C)(C)C (stereo not drawn) [CL-001] | −69.4% | 1100 nM | −44.3% | −83.6% | 2100 nM | Down | Down | reduced non-selectively | significantly reduced | reduced | – | –
CC(=O)OC(CC(=O)O)C[N+](C)(C)C (stereo not drawn) [CL-002] | −86.1% | 2000 nM | −62.0% | −61.0% | 1600 nM | Down | Down | reduced non-selectively | significantly reduced | reduced | – | –
O=C(O)C1=CC=CC(O)C1O (stereo not drawn) [CL-003] | −65.3% | 890 nM | −37.7% | −46.1% | 600 nM | Down | Down | reduced non-selectively | – | – | No Change | –
CC(O)CN (stereo not drawn) [CL-004] | −68.6% | 1600 nM | −45.5% | −70.7% | 470 nM | Down | Down | reduced non-selectively | – | – | No Change | –
NCC(=O)COP(=O)(O)O [CL-005] | −78.2% | 6600 nM | −57.9% | −72.7% | 1300 nM | Down | – | – | significantly reduced | reduced | – | up to 2 fold
O=[N+]([O-])c1ccc(Cl)c([N+](=O)[O-])c1 [CL-006] | −66.2% | 1700 nM | −42.9% | −76.4% | 2200 nM | Down | Down | reduced non-selectively | – | – | No Change | –
CCn1cnc2c(N)ncnc21 [CL-007] | −72.5% | 13000 nM | −51.7% | −72.7% | 2900 nM | Down | Down | reduced non-selectively | significantly reduced | reduced | – | –
CCC(C)(O)C(O)C(=O)O (stereo not drawn) [CL-008] | −89.5% | 930 nM | −52.7% | −70.1% | 1600 nM | Down | Down | reduced non-selectively | – | – | No Change | –
